Data reported in publication PMC12219357 (Nature Communications, 2025).
Several values for one entry are separate records, joined by “and”; a condition that tells them apart may be missing. Identical values can stand only once. Entries after “also recorded” stand apart in the source; their conditions may differ. Where a SMILES comes first, the peptide text is derived from it. The star is where a group is joined. 5FAM = O=C1OC2(c3ccc(O)cc3Oc3cc(O)ccc32)c2ccc(C(=O)*)cc21

Tests used:
Type in all cases: in vivo, human
[1] = test system: adult patients with head and neck neoplasms undergoing parotidectomy or thyroidectomy
[2] = test system: adult patients with head and neck neoplasms; test: Clinical laboratory assessments
Method in brief: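 Test compound given as a single IV infusion over 30 min on Day 1, at dose tiers of 100–600 mg. Hematology, chemistry, coagulation and urinalysis were run at the preoperative visit, then repeated on Day 1 before dosing and at end of infusion. Histamine, tryptase, C3a and C5 were sampled before, during and after infusion. Further safety labs on Day 15 (±8 days) and Day 28 (+5 days). Summarized descriptively by dose.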

[3] = test system: adult patients with head and neck neoplasms; test: Vital signs, physical examination and 12-lead ECG
[4] = Pharmacokinetics after intravenous infusion
[5] = test system: nerves (head and neck surgery); test: Quantitative image analysis of intraoperative nerve fluorescence; details: for Background fluorescence, mean pixel intensity (MPI): FL images
Method in brief: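 Paired white-light and fluorescence images taken intraoperatively through a surgical microscope with a yellow 560 fluorescence module. Analysis used the green channel of fluorescence images and 5–20 elliptical ROIs per nerve and per adjacent non-nerve tissue. After background subtraction, SBR = nerve MPI / background MPI. Statistics: Welch ANOVA, Kruskal-Wallis, Wilcoxon rank sum.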

[6] = test system: nerves (head and neck surgery); test: Visualization Scoring System; details: 500 mg

CC(C)[C@H](NC(=O)[C@H](Cc1ccc(O)cc1)NC(=O)[C@H](Cc1ccc(O)cc1)NC(=O)[C@@H]1CCCN1C(=O)[C@H](CCC(=O)O)NC(=O)[C@H](CCC(=O)O)NC(=O)[C@H](Cc1c[nH]c2ccccc12)NC(=O)[C@@H]1CCCN1C(=O)[C@@H](NC(=O)[C@H](CCC(N)=O)NC(=O)c1ccc2c(c1)C(=O)OC21c2ccc(O)cc2Oc2cc(O)ccc21)C(C)C)C(=O)N[C@H](C(=O)N[C@@H](CCCCN)C(=O)N[C@@H](CCCCN)C(=O)N[C@@H](CO)C(=O)N[C@@H](CO)C(=O)NCC(=O)NCC(N)=O)C(C)C [bevonescein] (5FAM-QVPWEEPYYVVKKSSGG-NH2; C-terminus assumed)
AEs greater than grade 1 attributable to the study drug ([1]; 27 patients): no adverse events greater than grade 1 | AEs assessed as possibly related to the study drug ([1]; 27 subjects, all doses, resolved without intervention): a single adverse event | Tolerability of preoperative intravenous infusion ([1]; 100-600 mg): well tolerated | Dose-limiting toxicity (DLT) ([1]; all doses 100-600 mg, single IV infusion over 30 min, 27 patients, NCI CTCAE): no dose-limiting toxicity | Hematology, chemistry, coagulation, and urinalysis findings ([2]; all patients, as deemed by the investigators): normal ranges or not clinically significant abnormalities | Tryptase and complements C3a and C5 levels ([2]; during the study): remained stable | Changes from baseline in vital signs ([3]; all cohorts): no clinically significant or relevant differences | ECG values ([3]; all patients, 12-lead ECG): normal or non-clinically significant abnormal ECG values | Increase of mean unbound AUClast over the 6-fold increase in dose ([4]; 100 to 600 mg, bevonescein not bound to plasma or tissue proteins): 6.1 fold | Free fraction ([4]; from unbound vs total AUClast): approximately 30% | SBR, FL images ([5]; 500 mg cohort (dose comparison)): 3.0 ± 1.0 | Background fluorescence, mean pixel intensity (MPI) ([5]; 500 mg cohort): 39.5 ± 17 | Signal-to-background ratio (SBR), fluorescence (FL) images ([5]; 500 mg, 54 evaluable nerves in 14 subjects, mean ± SD): 2.1 ± 0.8 and 2.08 ± 0.83 | Fluorescent SBR of nerves, early (1-3 h) versus late (3-5 h) timing cohorts ([5]; 500 mg, infusion to incision, two-sided Wilcoxon rank sum test): not statistically different; also recorded: no significant difference | Background fluorescence, mean pixel intensity (MPI) ([5]; 600 mg cohort, Welch ANOVA p < 0.01 vs 500 mg): 73.2 ± 34 | SBR, FL images ([5]; 600 mg cohort, Kruskal-Wallis p > 0.05 vs 500 mg): 2.2 ± 1.6 | Improvement in nerve length with FL images, share of subjects (so in the source) [6]: 78% | Subjects with some improvement in visible nerve length ([6]; 14 subjects): 100% | Individual nerves with improvement in length measurements ([6]; n = 42/54 nerves, paired FL overlay vs WLR): 78%
